{"source": "paper PMC9292215", "about": "(Clinical Pharmacology and Therapeutics, 2021)", "key": {"anandamide (AEA)": {"test_system": "anandamide (AEA)", "test": "Plasma anandamide", "type": "in vivo, human", "settings": "for AEA AUC0–24: Day 1; for AEA AUC0–τ: Day 10", "summary_of_the_method": "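In a double-blind, placebo-controlled multiple-dose part, healthy adult men and women in groups of eight (six active, two placebo) took oral test compound once daily for 10 days. They fasted at least 8 h before and 1 h after dosing. Plasma anandamide AUCs were taken on Days 1 and 10, with a Day 10/Day 1 ratio. Data are mean (CV%); tmax is median (range).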"}, "[1]": {"test": "Plasma pharmacokinetics of BIA 10-2474 and metabolites", "type": "in vivo, human", "settings": "for Cmax / Tmax / AUC(0-inf) / AUC(0-t) / clearance / half-life: both, human, plasma, oral; for AUC(0-t): AUC0–t; for clearance: CL"}}, "data": [{"smiles": "CN(C(=O)n1cnc(-c2ccc[n+]([O-])c2)c1)C1CCCCC1", "note": "[BIA 10-2474, 3-(1-(cyclohexyl(methyl)carbamoyl)-1H-imidazol-4-yl)pyridine 1-oxide]", "values": [{"measurement": "AEA Ratio (AUCD10/D1)", "setting": "anandamide (AEA); 2.5 mg once daily", "value": 1.27}, {"measurement": "AEA AUC0–24", "setting": "anandamide (AEA); 2.5 mg once daily", "value": "42.8 (17.1) ng⋅hour/mL"}, {"measurement": "AEA AUC0–τ", "setting": "anandamide (AEA); 2.5 mg once daily", "value": "54.2 (9.41) ng⋅hour/mL"}, {"measurement": "AEA Ratio (AUCD10/D1)", "setting": "anandamide (AEA); 5 mg once daily", "value": 1.25}, {"measurement": "AEA AUC0–24", "setting": "anandamide (AEA); 5 mg once daily", "value": "44.9 (23.4) ng⋅hour/mL"}, {"measurement": "AEA AUC0–τ", "setting": "anandamide (AEA); 5 mg once daily", "value": "56.3 (17.7) ng⋅hour/mL"}, {"measurement": "AEA Ratio (AUCD10/D1)", "setting": "anandamide (AEA); 10 mg once daily", "value": 1.16}, {"measurement": "AEA AUC0–24", "setting": "anandamide (AEA); 10 mg once daily", "value": "52.2 (19.3) ng⋅hour/mL"}, {"measurement": "AEA AUC0–τ", "setting": "anandamide (AEA); 10 mg once daily", "value": "60.8 (17.9) ng⋅hour/mL"}, {"measurement": "AEA Ratio (AUCD10/D1)", "setting": "anandamide (AEA); 20 mg once daily", "value": 1.22}, {"measurement": "AEA AUC0–24", "setting": "anandamide (AEA); 20 mg once daily", "value": "51.2 (19.6) ng⋅hour/mL"}, {"measurement": "AEA AUC0–τ", "setting": "anandamide (AEA); 20 mg once daily", "value": "62.8 (21.7) ng⋅hour/mL"}, {"measurement": "BIA 10-2474 plasma exposure giving relevant AEA increases", "setting": "anandamide (AEA); achieved with 10 mg/day", "value": "around 1,500 ng⋅h/mL"}, {"measurement": "AEA AUC0–t", "setting": "anandamide (AEA); single dose 0.25 mg", "value": "27.5 (34.1) ng⋅hour/mL"}, {"measurement": "AEA AUC0–t", "setting": "anandamide (AEA); single dose 1.25 mg", "value": "68.0 (13.1) ng⋅hour/mL"}, {"measurement": "AEA AUC0–t", "setting": "anandamide (AEA); single dose 2.5 mg", "value": "101 (17.2) ng⋅hour/mL"}, {"measurement": "AEA AUC0–t", "setting": "anandamide (AEA); single dose 5 mg", "value": "109 (11.2) ng⋅hour/mL"}, {"measurement": "AEA AUC0–t", "setting": "anandamide (AEA); single dose 10 mg", "value": "137 (8.92) ng⋅hour/mL"}, {"measurement": "AEA AUC0–t", "setting": "anandamide (AEA); single dose 20 mg", "value": "149 (6.20) ng⋅hour/mL"}, {"measurement": "AEA AUC0–t", "setting": "anandamide (AEA); single dose 40 mg", "value": "160 (26.42) ng⋅hour/mL"}, {"measurement": "AEA AUC0–t", "setting": "anandamide (AEA); single dose 100 mg", "value": "188 (22.4) ng⋅hour/mL"}, {"measurement": "increase in plasma AEA AUC compared with placebo", "setting": "anandamide (AEA); single dose 100 mg", "value": 12.5, "unit": "fold"}, {"measurement": "return of AEA to baseline", "setting": "anandamide (AEA); single doses", "value": "> 72", "unit": "hours post dose"}, {"measurement": "V/F", "setting": "[1]; 2.5 mg once daily, Day 1", "value": "56.1 (18.7) L"}, {"measurement": "Racc", "setting": "[1]; 2.5 mg once daily, Day 10", "value": 1.15}, {"measurement": "V/F", "setting": "[1]; 2.5 mg once daily, Day 10", "value": "57.0 (26.0) L"}, {"measurement": "V/F", "setting": "[1]; 5 mg once daily, Day 1", "value": "63.2 (20.4) L"}, {"measurement": "Racc", "setting": "[1]; 5 mg once daily, Day 10", "value": 1.31}, {"measurement": "V/F", "setting": "[1]; 5 mg once daily, Day 10", "value": "65.3 (17.4) L"}, {"measurement": "V/F", "setting": "[1]; 10 mg once daily, Day 1", "value": "69.0 (22.8) L"}, {"measurement": "Racc", "setting": "[1]; 10 mg once daily, Day 10", "value": 1.59}, {"measurement": "V/F", "setting": "[1]; 10 mg once daily, Day 10", "value": "61.4 (17.9) L"}, {"measurement": "V/F", "setting": "[1]; 20 mg once daily, Day 1", "value": "66.3 (7.34) L"}, {"measurement": "Racc", "setting": "[1]; 20 mg once daily, Day 10", "value": 1.57}, {"measurement": "V/F", "setting": "[1]; 20 mg once daily, Day 10", "value": "64.1 (15.4) L"}, {"measurement": "V/F", "setting": "[1]; 50 mg once daily, Day 1", "value": "67.9 (9.78) L"}, {"measurement": "accumulation ratio, based on AUC0–24h", "setting": "[1]; Day 10", "value": "< 2"}, {"measurement": "Overall fold increase in AUC0–τ", "setting": "[1]; MAD Day 1", "value": 19.6}, {"measurement": "Overall fold increase in Cmax", "setting": "[1]; MAD Day 1", "value": 14.5}, {"measurement": "Fold increase in AUC0–τ", "setting": "[1]; MAD Day 1, 2.5 to 5 mg", "value": 1.8}, {"measurement": "Fold increase in Cmax", "setting": "[1]; MAD Day 1, 2.5 to 5 mg", "value": 1.7}, {"measurement": "Fold increase in AUC0–τ", "setting": "[1]; MAD Day 1, 5 to 10 mg", "value": 2.0}, {"measurement": "Fold increase in Cmax", "setting": "[1]; MAD Day 1, 5 to 10 mg", "value": 1.9}, {"measurement": "Fold increase in AUC0–τ", "setting": "[1]; MAD Day 1, 10 to 20 mg", "value": 2.1}, {"measurement": "Fold increase in Cmax", "setting": "[1]; MAD Day 1, 10 to 20 mg", "value": 2.0}, {"measurement": "Fold increase in AUC0–τ", "setting": "[1]; MAD Day 1, 20 to 50 mg", "value": 2.6}, {"measurement": "Fold increase in Cmax", "setting": "[1]; MAD Day 1, 20 to 50 mg", "value": 2.3}, {"measurement": "Overall fold increase in AUC0–τ", "setting": "[1]; MAD Day 10", "value": 8.84}, {"measurement": "Overall fold increase in Cmax", "setting": "[1]; MAD Day 10", "value": 7.53}, {"measurement": "Fold increase in AUC0–τ", "setting": "[1]; MAD Day 10, 2.5 to 5 mg", "value": 1.7}, {"measurement": "Fold increase in Cmax", "setting": "[1]; MAD Day 10, 2.5 to 5 mg", "value": 1.6}, {"measurement": "Fold increase in AUC0–τ", "setting": "[1]; MAD Day 10, 5 to 10 mg", "value": 2.4}, {"measurement": "Fold increase in Cmax", "setting": "[1]; MAD Day 10, 5 to 10 mg", "value": 2.2}, {"measurement": "Fold increase in AUC0–τ", "setting": "[1]; MAD Day 10, 10 to 20 mg", "value": 2.1}, {"measurement": "Fold increase in Cmax", "setting": "[1]; MAD Day 10, 10 to 20 mg", "value": 2.1}, {"measurement": "Fold increase in Cmax", "setting": "[1]; SAD, 1.25 to 2.5 mg", "value": 1.9}, {"measurement": "Fold increase in AUC0–t", "setting": "[1]; SAD, 2.5 to 5 mg", "value": 2.4}, {"measurement": "Fold increase in Cmax", "setting": "[1]; SAD, 2.5 to 5 mg", "value": 2.7}, {"measurement": "Fold increase in AUC0–t", "setting": "[1]; SAD, 5 to 10 mg", "value": 2.1}, {"measurement": "Fold increase in Cmax", "setting": "[1]; SAD, 5 to 10 mg", "value": 1.7}, {"measurement": "Fold increase in AUC0–t", "setting": "[1]; SAD, 10 to 20 mg", "value": 2.8}, {"measurement": "Fold increase in Cmax", "setting": "[1]; SAD, 10 to 20 mg", "value": 2.1}, {"measurement": "Fold increase in AUC0–t", "setting": "[1]; SAD, 20 to 40 mg", "value": 2.2}, {"measurement": "Fold increase in Cmax", "setting": "[1]; SAD, 20 to 40 mg", "value": 2.6}, {"measurement": "Fold increase in AUC0–t", "setting": "[1]; SAD, 40 to 100 mg", "value": 2.6}, {"measurement": "Fold increase in Cmax", "setting": "[1]; SAD, 40 to 100 mg", "value": 2.2}, {"measurement": "Overall fold increase in AUC0–t", "setting": "[1]; SAD, over the dosage range", "value": 19.6}, {"measurement": "Cmax", "setting": "[1]; 0.25 mg, single dose 0.25 mg", "value": 3.1, "unit": "ng/mL"}, {"measurement": "Tmax", "setting": "[1]; 0.25 mg, single dose 0.25 mg", "value": 2, "unit": "h"}, {"measurement": "AUC(0-inf)", "setting": "[1]; 1.25 mg", "value": 142, "unit": "ng·h/mL"}, {"measurement": "AUC(0-t)", "setting": "[1]; 1.25 mg, single dose 1.25 mg", "value": 98, "unit": "ng·h/mL"}, {"measurement": "clearance", "setting": "[1]; 1.25 mg, single dose 1.25 mg", "value": 155, "unit": "mL/min"}, {"measurement": "Cmax", "setting": "[1]; 1.25 mg, single dose 1.25 mg", "value": 16.2, "unit": "ng/mL"}, {"measurement": "half-life", "setting": "[1]; 1.25 mg, t1/2, single dose 1.25 mg", "value": 6.54, "unit": "h"}, {"measurement": "Tmax", "setting": "[1]; 1.25 mg, single dose 1.25 mg", "value": 1.5, "unit": "h"}, {"measurement": "AUC(0-inf)", "setting": "[1]; 2.5 mg", "value": 338, "unit": "ng·h/mL"}, {"measurement": "AUC(0-t)", "setting": "[1]; 2.5 mg, single dose 2.5 mg", "value": 289, "unit": "ng·h/mL"}, {"measurement": "clearance", "setting": "[1]; 2.5 mg, single dose 2.5 mg", "value": 131, "unit": "mL/min"}, {"measurement": "Cmax", "setting": "[1]; 2.5 mg, single dose 2.5 mg", "value": 31.2, "unit": "ng/mL"}, {"measurement": "half-life", "setting": "[1]; 2.5 mg, t1/2, single dose 2.5 mg", "value": 7.04, "unit": "h"}, {"measurement": "Tmax", "setting": "[1]; 2.5 mg, single dose 2.5 mg", "value": 1.5, "unit": "h"}, {"measurement": "AUC(0-t)", "setting": "[1]; 5 mg, single dose 5 mg", "value": 693, "unit": "ng·h/mL"}, {"measurement": "Cmax", "setting": "[1]; 5 mg, single dose 5 mg", "value": 85.4, "unit": "ng/mL"}, {"measurement": "Tmax", "setting": "[1]; 5 mg, single dose 5 mg", "value": 2, "unit": "h"}, {"measurement": "clearance", "setting": "[1]; 40 mg, single dose 40 mg", "value": 116, "unit": "mL/min"}, {"measurement": "half-life", "setting": "[1]; 40 mg, t1/2, single dose 40 mg", "value": 7.84, "unit": "h"}]}]}
